# Compound activity (PubChem BioAssay)
# STAT3 act – STAT3 signaling activation; 190,000 compounds, 0.91% hits; AID 871; U3A cells, IL-6 STAT3-luciferase reporter, luminescence; 100% = signal with IL-6 EC80 alone; activation (% of control), % at 5.6 µM;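 active = activation above the screen-wide mean of compound activation plus 3 SD, cut at about 130% in these data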;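 note: 0% = background luminescence of wells with medium and substrate only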
#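 Test system: STAT3-luciferase reporter U3A cells; Detection: reporter luminescence signal; Times: 1 h compound pre-exposure, 6 h IL-6 stimulation, 37 °C; Benchmarks: IL-6-only high control; Also added: IL-6 stimulus at 33 ng/mL final.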
# STAT1 activator – increases IFN-gamma driven STAT1 reporter signal; NIH 3T3 STAT1-luciferase reporter, luminescence; 100% = IFN-gamma alone, no compound; activation (% of control), % at 5.5 µM; 200,000 compounds, 2.6% hits; AID 932;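 active = activation above the screen-wide mean activation plus 3 SD, cut at about 130% in these data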;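 note: raw ratio to IFN-gamma control signal so 100% means no change and 0% no light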
# APP 5'UTR act – APP 5'UTR luciferase reporter activation. SH-SY5Y APP 5'UTR luciferase reporter, luminescence; zero percent = DMSO vehicle wells. activation, % at 2 µM. 190,000 compounds, 1% hits. AID 1276;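 active = activation above a set limit, based on mean plus 3 SD of controls, cut at about 140% in these data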
# STAT1 inh – inhibitors of IFN-gamma induced STAT1 signaling | NIH 3T3 STAT1-luciferase reporter, luminescence | inhibition, % at 5.5 µM | 200,000 compounds, 0.35% hits | AID 920;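 active = inhibition above a set limit, the mean inhibition across all tested compounds plus 3 SD, cut at about 34% in these data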;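 note: 0% = IFN-gamma with DMSO and 100% = IFN-gamma with 300 µM nifuroxazide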
# NF-kB neuron act – NF-kB expression increase, human neuronal cells; NF-kB reporter expression; active compounds read high; fold change at 12.5 µM; 190,000 compounds, 1.6% hits; in the data active = fold change above about 3.3
# STAT3 inh – reduces IL-6 driven STAT3 reporter signal; 190,000 compounds, 0.89% hits; AID 862; inhibition, % at 5.5 µM; U3A cells, IL-6 STAT3-luciferase reporter, luminescence; host cell line lacks STAT1;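 active = inhibition above the mean inhibition across all screened compounds plus 3 SD, cut at about 44% in these data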;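 note: 0% = DMSO only wells and 100% = 100 µM nifuroxazide control wells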
# Starred values were filed as active, the others as inactive; / = not tested or not shown. Only some compounds are listed: those with a hit (about 5.1% of all), similar ones and a draw of the others.
SMILES,STAT3 act,STAT1 activator,APP 5'UTR act,STAT1 inh,NF-kB neuron act,STAT3 inh
CCCCOc1ccc(-c2nnn(CC(=O)NCc3ccco3)n2)cc1,108,118,7,-19,1.9,-5
CCn1c(/C=C/c2c[nH]c3ccccc23)nc2ccccc2c1=O,99,148*,182*,-55,3.4*,4
Nc1ccc2oc3ccc(N)cc3c(=O)c2c1,87,143*,/,-52,2.1,16
Oc1ccc(NCc2cccc(OCc3ccc(F)cc3)c2)cc1,103,129*,-3,-34,1.4,0
O=C(Nc1ccc2cn[nH]c2c1)c1c(Cl)cccc1Cl,81,95,12,5,0.88,20
Cc1cc(C(=O)OCc2nc3ccccc3s2)c(C)o1,97,132*,38,-36,2,12
CC(Cc1c[nH]c2ccccc12)C(=O)O (centres undefined),112,95,-4,4,1.4,-14
C=CCSc1nc2ccsc2c(=O)n1-c1ccccc1,109,95,23,5,1.2,-8
COc1ccc(/C=C2\SC(=O)N(CCNC(=O)CCS(=O)(=O)c3ccc(C)cc3)C2=O)cc1,121,131*,53,-34,2.8,-18
Cc1oc2cc3c(C(=O)N4CCCCC4)c(C)oc3cc2c1C(=O)N1CCCCC1,132,139*,71,-43,0.88,-31
O=C(CSc1ccccn1)N1CCc2ccccc21,88,133*,51,-34,3.5*,21
COc1ccc(S(=O)(=O)CCC(=O)NCCc2ccc(C)cc2)cc1,100,96,-5,4,1.4,7
CSc1ccc(C2c3[nH]c4ccccc4c3CCN2C(=O)c2ccnn2C)cc1 (centres undefined),150*,137*,71,-40,3,-50
COc1ccc(CCC(=O)N2CCc3ccccc32)cc1,84,133*,37,-36,2.2,20
CNC(=O)NC(=O)C(C)OC(=O)c1c2c(nc3ccccc13)/C(=C/c1cccs1)CC2 (centres undefined),94,130*,18,-32,1.1,2
CCOC(=O)c1c(CC(C)C)csc1NC(=O)C(C)C,107,100,4,0,1.2,-4
Oc1ccc2ccccc2c1/C=N/Nc1nnc(-c2ncc[nH]2)c2ccccc12,84,74,6,29,0.8,24
CCN(CC)S(=O)(=O)c1cccc(-c2nnc(C(=O)c3ccc(C(F)(F)F)cc3)o2)c1,105,102,6,-3,0.89,1
Cc1nc(C)c(NC(=O)OC(C)C)cc1NC(=O)OC(C)C,104,101,-2,1,0.87,0
COCCn1nnnc1CN1CCC(O)(c2cccc(C(F)(F)F)c2)CC1,114,95,-3,7,0.84,-12
O=C(NNC(=S)NCC1CCCO1)c1ccc(S(=O)(=O)N2CCOCC2)cc1 (centres undefined),101,92,-3,7,1.1,4
Cc1cc(NCCO)c2ccccc2n1,99,89,10,12,1.1,2
COc1ccccc1-n1nc(C(=O)O)c2ccccc2c1=O,99,100,14,-2,1.4,6
Cc1ccc(-c2csc(NC(=O)COC(=O)c3cccc(S(=O)(=O)N4CCOCC4)c3)n2)cc1,104,131*,86,-35,3.6*,-4
N#Cc1c(NC(=O)/C=C/c2ccco2)sc2c1CCCC2,154*,174*,-93,-81,0.89,-67
SMILES,STAT3 act,STAT1 activator,APP 5'UTR act,STAT1 inh,NF-kB neuron act,STAT3 inh
O=C(Nc1ccccc1)c1ccc(CSc2ncccn2)cc1,91,139*,152*,-44,2.5,12
COCCNc1oc(-c2ccc(Cl)cc2)nc1C#N,101,129*,50,-32,2.4,2
c1ccc2c(-c3cn4ccccc4n3)c[nH]c2c1,119,150*,149*,-51,3.4*,-17
COc1ccc(CCNc2nc3c(c(=O)n(C)c(=O)n3C)n2C)cc1OC,110,100,11,4,0.82,-11
CC(C)C(c1nnnn1Cc1ccccc1)N(Cc1ccco1)Cc1cccs1 (centres undefined),107,97,-1,3,1,-2
COc1ccc(-c2cc3ccccc3n2CC(O)CN2CCOCC2)cc1 (centres undefined),105,96,9,5,1,-2
COc1ccc(OCc2nc3ccccc3[nH]2)cc1,104,117,/,-18,4*,2
Cn1ccnc1SCC(=O)Nc1cccc(C(F)(F)F)c1,88,107,11,-6,1.5,20
Cc1ccc(NC(=S)Nc2ccc3cn[nH]c3c2)c(C)c1,105,102,34,-4,1.1,-5
COc1cc(C2C(C#N)=C(N)Oc3cc(N(C)C)ccc32)cc2c1OCO2 (centres undefined),131,111,-97,-12,4.8*,-29
Cc1ccc2oc(C(=O)Nc3nnc(C)s3)c(C)c2c1,77,141*,8,-44,4.7*,27
COc1ccc(C(CC(=O)N2CCOCC2)C(C)C)cc1 (centres undefined),103,100,5,0,1,4
O=C(NCc1ccncc1)Nc1cccc(Cl)c1,96,95,3,5,1.3,6
COc1ccc(NC(=S)Nc2ncccc2C)cc1OC,86,131*,39,-36,1.9,22
CC(C)c1ccc2[nH]c3nc(SCC(=O)N4CCOCC4)nnc3c2c1,102,131*,15,-37,1,4
CC1CCC/C(=N\Nc2ccc(Cl)c(C(=O)O)c2)C1 (centres undefined),107,111,217*,-13,1.7,-4
CCOC1=NN(c2ccccc2)C(=O)/C1=C\N(C)C,94,101,12,-2,1.2,11
Clc1ccc(-c2nc3ccccn3c2CN2CCCCC2)cc1,66,93,20,6,0.75,46*
Cc1ccc(/C(CSc2nccn2-c2ncc(C(F)(F)F)cc2Cl)=N\O)cc1,96,81,1,22,0.84,11
Cc1cccc(N(C(=O)c2csnn2)C(C(=O)NC(C)(C)C)c2cccnc2)c1 (centres undefined),104,101,-13,-1,0.99,2
Cc1sc(/N=C/c2c(O)ccc3ccccc23)c(C#N)c1C,107,94,/,6,1.3,-8
CCOC(=O)/C(=C\c1ccc(OC(F)F)cc1)C1=Nn2c(nnc2-c2ccc(Cl)cc2)SC1,98,96,-34,5,8.3*,5
CCC(=O)N1CCN(c2ccc(NC(=O)c3ccc([N+](=O)[O-])o3)cc2Cl)CC1,113,130*,-92,-35,0.24,-8
COc1ccc(/C=C2\SC(=O)N(CCNC(=O)C3CCN(S(=O)(=O)c4cccs4)CC3)C2=O)cc1,108,138*,91,-43,1.3,-13
